Assay outcomes as filed in PubChem.
An excerpt weighted towards active compounds, which were near 0.72% of everything screened.
hIAP activ = human IAP activators, primary screen, biochemical, luminescence, uHTS; Intestinal-type alkaline phosphatase (Homo sapiens), P09923; purified human IAP, CDP-Star luminescence, 30 min; stronger effect = higher value; 1 = vehicle-only enzyme, 0 = enzyme-free background; activation factor at 10 µM; hit rate 0.16% among 330,000; AID 2524, 2010;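 active = activation factor of the enzyme at least 2-fold when tested at 20 µM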
Target sequence (P09923 whole entry, looked up): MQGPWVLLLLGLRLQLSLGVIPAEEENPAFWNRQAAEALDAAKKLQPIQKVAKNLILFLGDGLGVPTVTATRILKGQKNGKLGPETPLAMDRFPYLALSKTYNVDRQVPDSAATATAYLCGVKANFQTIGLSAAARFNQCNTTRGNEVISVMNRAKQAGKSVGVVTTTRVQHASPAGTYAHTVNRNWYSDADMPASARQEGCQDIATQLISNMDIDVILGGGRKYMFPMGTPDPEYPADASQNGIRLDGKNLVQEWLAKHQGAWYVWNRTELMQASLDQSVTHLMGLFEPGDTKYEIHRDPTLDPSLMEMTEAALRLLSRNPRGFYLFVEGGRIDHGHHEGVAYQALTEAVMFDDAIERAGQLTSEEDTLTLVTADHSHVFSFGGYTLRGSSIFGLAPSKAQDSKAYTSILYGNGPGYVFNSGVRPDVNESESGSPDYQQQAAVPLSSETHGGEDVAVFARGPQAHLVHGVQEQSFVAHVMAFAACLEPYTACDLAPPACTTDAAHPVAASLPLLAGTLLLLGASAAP
mIAP activ = activators of mouse IAP, primary screen, biochemical, luminescence, uHTS | muIAP, CDP-Star luminescence, 30 min; stronger effect = higher value; 1 = vehicle-only enzyme signal, 0 = enzyme-free wells | activation factor at 10 µM | hit rate 0.24% among 330,000 | AID 2805, 2010;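 active = activation factor of at least 2 at 20 µM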
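Assay system: mouse IAP enzyme; reagent: chemiluminescent substrate CDP-Star; dosing: test compounds delivered from DMSO solution; schedule: 30 min at room temperature; measured by: luminescence from enzymatic CDP-Star hydrolysis; controls: DMSO-only wells and no-enzyme negative control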
bIAP inh = bovine intestinal alkaline phosphatase inhibitors, primary screen, selectivity assay for TNAP inhibitor project, biochemical, bovine IAP, CDP-star luminescence; AID 1019, 2008; alkaline phosphatase, intestinal [Bos taurus]; inhibition, % at 20 µM; 190,000 tested, under 10 active; purified bovine IAP, 30 min;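 active = over 50% inhibition of intestinal alkaline phosphatase at 20 µM in the single-dose screen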
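Assay system – bovine IAP enzyme · Quantity – bovine IAP at 1/65,000,000 final dilution · Detection – CDP-star luminescence signal · Times – 30 min reaction at room temperature · Also added – CDP-star substrate at 30 µM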
bIAP act = bovine intestinal alkaline phosphatase activators, primary screen, biochemical, bovine IAP, CDP-star luminescence; purified bovine IAP, 30 min; stronger effect = higher value; fold of DMSO-control signal, blank-subtracted; activation factor at 20 µM; hit rate 0.17% among 200,000;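 active = activation factor of 2 or more at 20 µM, a signal rise over negative controls twice the positive control's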
hIAP block = human IAP inhibitors, primary screen, biochemical, luminescence, uHTS. Intestinal-type alkaline phosphatase (Homo sapiens), P09923. purified IAP, CDP-Star luminescence, 30 min. inhibition, % at 10 µM. hit rate 0.12% among 330,000. AID 2544, 2010;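 active = inhibition reaching a set limit with compound at 10 µM in the primary screen, cut at about 35% in these data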;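 note: plate controls were DMSO wells with enzyme for no effect and no-enzyme buffer wells for full effect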
mIAP inh = inhibitors of mouse IAP, primary screen, biochemical, luminescence, uHTS | intestinal alkaline phosphatase [Mus musculus] | purified mouse IAP, CDP-Star luminescence, 30 min | inhibition, % at 10 µM | hit rate 0.2% among 330,000;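 active = inhibition of at least 40% at 10 µM in the primary screen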;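 note: plate controls were DMSO with enzyme for no effect and no enzyme wells for full effect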
hIAP act conf = human IAP activators, confirmation, biochemical, luminescence, single concentration, uHTS hits | shares compounds with hIAP activ | hit rate 10% among 880 | AID 434926, 2010 | purified IAP, CDP-Star luminescence, 30 min; stronger effect = lower value | activation (%Activity, negative = activation), % at 8.3 µM;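 active = at least twofold enzyme activation in any of six single-dose repeats, which the averaged readout prints as negative percent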
Numbers without * were called inactive; . = not tested or not shown.

SMILES | hIAP activ | mIAP activ | bIAP inh | bIAP act | hIAP block | mIAP inh | hIAP act conf
O=C(N/C(=C/c1ccccc1Cl)C(=O)N1CCCC1)c1ccccc1 | 1.1 | 1 | -1 | 1 | -14 | -2 | .
CC(C)OC(=O)c1sc2nc(-c3ccccc3)ccc2c1N | 1.3 | 1.2 | -10 | 1.1 | -34 | -22 | .
N#C/C(=C/c1ccc(O)c(O)c1)c1nc2ccccc2[nH]1 | 0.42 | 0.64 | . | . | 58* | 36 | 4
CC1(CCc2ccccc2)NC(=O)N(CC(=O)N2CCCCCC2)C1=O (centres undefined) | 0.98 | 1 | . | . | 2 | -2 | .
N#C/C(=N\Nc1ccc(S(=O)(=O)N2CCCCCC2)cc1)C(N)=S | 0.63 | 0.85 | 8 | 0.9 | 37* | 15 | 8
CC1CCCN(C(=O)C2CCN(S(=O)(=O)c3cccc4nsnc34)CC2)C1 (centres undefined) | 0.51 | 0.94 | . | . | 49* | 6 | -4
Cc1nnc(SCC(=O)NCc2cccs2)n1-c1ccccc1 | 2.1* | 0.89 | 8 | 0.9 | -113 | 11 | 15
COc1ccccc1NC(=O)NNC(=O)c1cc2ccccc2cc1O | 2* | 0.89 | . | . | -101 | 11 | -55
Cc1ccc(NC(=S)NC(C)CCc2ccccc2)cc1C (centres undefined) | 0.98 | 2.5* | 5 | 1 | 2 | -151 | .
CCc1ccc(NC(=O)C2CCN(S(=O)(=O)c3ccc4c(c3)N(C(C)=O)CCO4)CC2)cc1 | 0.61 | 1.5 | . | . | 39* | -46 | -37
COc1cc(OC)cc(C(=O)NC2CCN(Cc3nnnn3Cc3ccc(F)cc3)CC2)c1 | 1.1 | 1 | 5 | 1 | -10 | 0 | .
Cc1ccc(-n2ncc3c(NNC(=O)Cc4ccccc4)ncnc32)cc1 | 2.2* | 1.1 | -7 | 1.1 | -121 | -7 | 10
O=C(CSc1nnc(CCc2nc3ccccc3[nH]2)n1-c1ccccc1)NCc1ccccc1 | 1.4 | 1.1 | -12 | 1.1 | -45 | -6 | .
COc1ccccc1N(C)S(=O)(=O)c1ccc(Cl)c(C(=O)NNC(=O)c2ccccc2O)c1 | 2.3* | 0.62 | . | . | -134 | 38 | 59
O=S(=O)(c1ccc2ccccc2c1)n1cccn1 | 0.59 | 1 | . | . | 41* | -3 | -3
COc1ccc(S(=O)(=O)NNC(=O)C(=O)NNc2ccccn2)cc1 | 3* | 0.85 | . | . | -202 | 15 | 6
Cc1ccc(O)c(/C=N/NC(=O)c2[nH]ncc2Br)c1 | 2.2* | 0.79 | 5 | 1 | -123 | 21 | 23
N#Cc1sc2nc(C3CC3)cc(-c3ccccc3)c2c1N | 1.3 | 1.1 | 15 | 0.9 | -29 | -14 | .
CCCn1c(N/N=C\C=C\c2ccccc2)nc2c1c(=O)[nH]c(=O)n2C | 2.2* | 0.88 | -44 | 1.4 | -123 | 12 | 2
Cc1cccc(NC(=O)c2cc(-c3cc(C)c(C)cc3O)n[nH]2)c1 | 1.8 | 1 | . | . | -78 | -2 | .
Cc1cc(C)cc(NC(=S)N2CCCC2)c1 | 0.64 | 1 | . | . | 36* | 0 | -27
NS(=O)(=O)c1ccc(-c2ccc(/C=C3\C(=O)Nc4ccccc43)o2)cc1 | 0.84 | 0.89 | . | . | 16 | 11 | .
CCOC(=O)N1CCN(C(=S)NC2CCCC2)CC1 | 0.94 | 1 | -5 | 1.1 | 6 | -2 | .
CC(C)=CCc1c(O)ccc2c1OC(c1ccc(O)c(O)c1)CC2=O (centres undefined) | 0.32 | 0.68 | 20 | 0.8 | 68* | 32 | 26
COC(=O)c1ccc(N/C(C)=C/C(=O)c2ccc(C)o2)cc1 | 0.64 | 0.89 | 2 | 1 | 36* | 12 | -3
SMILES | hIAP activ | mIAP activ | bIAP inh | bIAP act | hIAP block | mIAP inh | hIAP act conf
O=C(CN1C(=O)C2C3CC(C(Br)C3Br)C2C1=O)OCC(=O)c1cccc([N+](=O)[O-])c1 (centres undefined) | 1 | 0.94 | -1 | 1 | -2 | 6 | .
C/C(CC(=O)Nc1ccc2ccccc2c1)=N\NC(=O)c1cnccn1 | 1.1 | 0.94 | 14 | 0.9 | -9 | 6 | .
COc1ccc(C(=O)N=C2CCC(C#N)=C3c4cc(OC)c(OC)cc4CCN23)cc1 | 2.1* | 1.1 | 34 | 0.7 | -106 | -12 | 9
COC(=O)c1ccc(N2NC(=O)/C(=C/c3cc(OC)c(OC)c(OC)c3)C2=O)cc1 | 0.99 | 1 | . | . | 1 | -2 | .
CN(Cc1ncc[nH]1)Cc1cn(-c2ccccc2)nc1-c1ccc2c(c1)OCO2 | 1.1 | 1.1 | . | . | -14 | -13 | .
COc1ccccc1NC(=O)Nc1ccc(-n2ccc(C(F)(F)F)n2)cc1 | 1 | 1.5 | . | . | -4 | -46 | .
COc1cc(/C=C2/SC(=S)N(Cc3ccccc3)C2=O)ccc1O | 0.96 | 0.72 | . | . | 4 | 28 | .
CC(=O)c1c(C)oc2ccc(NS(=O)(=O)c3ccc(O)c(C(=O)O)c3)cc12 | 1 | 0.87 | 6 | 0.9 | -5 | 13 | .
COc1ccc(CC(NC(C)=O)C(=O)NC2CCN(C(=O)NCc3ccccc3)CC2)cc1 (centres undefined) | 0.64 | 0.91 | -2 | 1 | 36* | 9 | -49
CC1CCCN(CCCN2C(=O)C3C(C(=O)Nc4ccc(Cl)cc4)C4C=CC3(O4)C2C(=O)NC2CCCCC2)C1 (centres undefined) | 1.4 | 1.1 | . | . | -36 | -7 | .
COc1cc(Cl)ccc1OCc1cc(C(=O)N2CCCCCCC2)no1 | 0.61 | 1.1 | . | . | 39* | -7 | 35
CN(Cc1ccccc1)C(=O)Nc1ccc(Cl)cc1 | 2* | 1 | . | . | -102 | -4 | -59*
CC(C)(C)c1ccc(NC(=O)COc2ccc(-n3ccnc3)cc2)cc1 | 1.1 | 1.2 | -165 | 2.6* | -7 | -23 | .
Cc1ccc(CN(C)c2ccc(S(=O)(=O)N3CCCC3)cn2)cc1 | 0.64 | 1 | . | . | 36* | -1 | -34
O=C1C=C(N2CCOCC2)c2ccccc2C1=O | 0.55 | 1 | . | . | 45* | -4 | 3
CCc1cc(Cn2nc(-c3ccccc3)cc2C(=O)O)on1 | 0.88 | 1.1 | . | . | 12 | -6 | .
CCN(CC)c1ccc2cc(-c3nc4ccccc4[nH]3)c(=O)oc2c1 | 0.85 | 1.4 | -68 | 1.7 | 15 | -40 | .
COCC(=O)N1CCC(Oc2ccc(C(=O)NCc3cc(C)no3)cc2)CC1 | 0.64 | 1.1 | . | . | 36* | -6 | -4
Cc1nn2c(C(F)(F)F)cc(-c3ccc(Cl)cc3)nc2c1C(=O)N1CCOCC1 | 2.8* | 1 | 8 | 0.9 | -177 | -2 | 8
COc1cccc(/C=N/NC(=O)CNC(=O)/C=C\c2ccccc2)c1O | 2.4* | 0.84 | . | . | -142 | 16 | -5
